We go through one substance from ChEMBL document CHEMBL3352237, “Synthesis and biological evaluation of novel peptide BF2 as an antibacterial agent against clinical isolates of vancomycin-resistant enterococci” (J Med Chem, 2014).

What is called MBC is the smallest concentration meeting the test's criterion for killing. One may read the MIC as the smallest concentration in the dilution series that meets the test's criterion for growth inhibition. Low values mean greater potency, high ones weaker potency.

Assay [1] concerns Enterococcus faecalis. Description: Bactericidal activity against vancomycin-resistant Enterococcus faecalis clinical isolate 387702 after 24 hrs by two-fold serial dilution method. To be noted: isolate 387702, 24 h. Format: functional.
Assay [2] deals with Enterococcus faecium. The assay is described as follows: Antibacterial activity against vancomycin-resistant Enterococcus faecium clinical isolate 16475 after overnight incubation by two-fold serial dilution method. The class given is functional.
The test system of assay [3] is Enterococcus faecium. The assay is described as follows: Bactericidal activity against vancomycin-resistant Enterococcus faecium clinical isolate 28/211 after 24 hrs by two-fold serial dilution method. The conditions noted are these: isolate 28/211, 24 h. The class given is functional.
For assay [4], the system named is Enterococcus faecalis. Description: Antibacterial activity against vancomycin-resistant Enterococcus faecalis clinical isolate 7846 after overnight incubation by two-fold serial dilution method. The class given is functional.
For assay [5], the system named is Enterococcus. The assay is described as follows: Antibacterial activity against vancomycin-resistant Enterococcus clinical isolate after 18 to 20 hrs by checkerboard titration method in presence of linezolid. Format: functional.
Assay [6] deals with Enterococcus faecalis. The assay is described as follows: Bactericidal activity against vancomycin-resistant Enterococcus faecalis clinical isolate 22/203 after 24 hrs by two-fold serial dilution method. To be noted: isolate 22/203, 24 h. Format: functional.
For assay [7], the system named is Enterococcus faecium. Description: Antibacterial activity against vancomycin-resistant Enterococcus faecium clinical isolate 7/27 after overnight incubation by two-fold serial dilution method. The class given is functional.
The test system of assay [8] is Enterococcus faecium. The assay is described as follows: Bactericidal activity against vancomycin-resistant Enterococcus faecium clinical isolate 15/213 after 24 hrs by two-fold serial dilution method. The class given is functional. To be noted: isolate 15/213, 24 h.
Assay [9] deals with Enterococcus. Description: Antibacterial activity against Enterococcus infected in iv dosed Wistar albino rat assessed as reduction in cell count after 1 hr relative to control. The class given is functional, organism-based. The method in brief:
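Female Wistar albino rats, 40−45 days old, 125−150 g, 5 groups of 3. Enterococci grown in MH broth to log phase, spun at 1000g for 15 min, diluted in PBS to 4 × 10^6 CFU/mL and inoculated i.v. Treatment i.v. 1 h later at 12.5, 25 or 37.5 mg/kg. Vehicle was 0.1 mL PBS i.v.; linezolid 25 mg/kg i.v. was the positive control. Tail-vein blood taken 1 h after treatment, plated on blood agar, incubated at 37 °C in ambient air overnight, and colonies counted.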

Assay [10] relates to Enterococcus faecium. Description: Antibacterial activity against vancomycin-resistant Enterococcus faecium clinical isolate 31386 after overnight incubation by two-fold serial dilution method. The class given is functional.
Assay [11] has as its system Enterococcus faecium. Description: Antibacterial activity against vancomycin-resistant Enterococcus faecium clinical isolate 147969 after overnight incubation by two-fold serial dilution method. The class given is functional.
For assay [12], the system named is Enterococcus faecalis. The assay is described as follows: Bactericidal activity against vancomycin-resistant Enterococcus faecalis clinical isolate 7846 after 24 hrs by two-fold serial dilution method. Format: functional. To be noted: isolate 7846, 24 h.
For assay [13], the system named is Enterococcus faecalis. Description: Bactericidal activity against vancomycin-resistant Enterococcus clinical isolate assessed as log reduction at 2 times MIC after 60 to 120 mins by serial dilution method. Format: functional. A digest of the protocol:
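Time-kill assay: enterococci exposed to peptide at 2× MIC, with viable counts read as log10 CFU/mL over a 60–120 min exposure. Run on ATCC 29212 and a clinical isolate.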

Regarding H-RWRLLLLKKH-OH, the MBC against Enterococcus faecalis [1], in the assay on Enterococcus faecium [3], in the assay with Enterococcus faecalis [6], with Enterococcus faecium [8], against Enterococcus faecalis [12] and with Enterococcus faecalis [13] was 25 µg/mL in each case. Also, the MIC with Enterococcus faecium [2] is 12.5 µg/mL; against Enterococcus faecalis [4], 12.5 µg/mL; against Enterococcus faecium [7], 12.5 µg/mL; against Enterococcus faecium [10] it was 6.25 µg/mL; against Enterococcus faecium [11] it was 12.5 µg/mL. In the assay with Enterococcus [5], the “fractional inhibitory concentration index (FICI)” value is listed as 2. In addition, the Activity entry in the assay on Enterococcus [9] was “Dose-dependent effect”.
